According to ChEMBL document CHEMBL5303300, “EUbOPEN Chemogenomics Library - Multiplex” (2023):
Where “and” joins values, the source holds several entries; their conditions need not be identical. Identical values can stand only once.

Tested on: U2OS
Assay: Multiplex assay against U2OS
Assay type: toxicity, cell-based
Settings: human, number of replicates 2
Method in brief: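 Hoechst33342, BioTracker Green Microtubule Cytoskeleton Dye, MitoTracker Red and Annexin V Alexa Fluor 680 were added to live cells at seeding, and imaging on a CQ1 microscope at 37°C and 5% CO2 followed compound addition. Gating by CellPathfinder machine learning separated cells into Hoechst high-intensity objects or normal cells, then normal cells into healthy, pyknosed or fragmented nuclei, then pyknosed cells into mitotic or apoptotic. Per cents of healthy-nucleus cells are reported for the tubulin, mitochondrial-mass and membrane-permeability phenotypes.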

[1] = 12 h, 1 µM, compound concentration 1 uM
[2] = 12 h, 10 µM, compound concentration 10 uM
[3] = 24 h, 1 µM, compound concentration 1 uM
[4] = 24 h, 10 µM, compound concentration 10 uM
[5] = 48 h, 1 µM, compound concentration 1 uM
[6] = 48 h, 10 µM, compound concentration 10 uM

## CC(C)S(=O)(=O)c1ccccc1Nc1nc(N[C@@H]2CCCN(CCCCCCCNC(=O)COc3cccc4c3C(=O)N(C3CCC(=O)NC3=O)C4=O)C2)ncc1Cl (stereo partly specified)
[1]
  Population Apoptotic (%): 82% and 80%
  Population Fragmented Nuclei (%): 14% and 8%
  Population Healthy Nuclei (%): 43% and 61%
  Population Hoechst High Intensity Objects (%): 0% and 1%
  Population Membrane Permeable-Phenotype (%): 5%
  Population Mitochondria Different-Phenotype (%): 5% and 6%
  Population Mitotic Cells (%): 17% and 19%
  Population Normal (%): 100% and 98%
  Population Pyknosed Nuclei (%): 41% and 30%
  Population Tubulin-Different-Phenotype (%): 66% and 62%
[2]
  Population Apoptotic (%): 85% and 81%
  Population Fragmented Nuclei (%): 11% and 7%
  Population Healthy Nuclei (%): 38% and 61%
  Population Hoechst High Intensity Objects (%): 0% and 5%
  Population Membrane Permeable-Phenotype (%): 81% and 57%
  Population Mitochondria Different-Phenotype (%): 62% and 55%
  Population Mitotic Cells (%): 14% and 18%
  Population Normal (%): 100% and 94%
  Population Pyknosed Nuclei (%): 50% and 31%
  Population Tubulin-Different-Phenotype (%): 100% and 96%
[3]
  Population Apoptotic (%): 83% and 87%
  Population Fragmented Nuclei (%): 24% and 14%
  Population Healthy Nuclei (%): 22% and 41%
  Population Hoechst High Intensity Objects (%): 0% and 2%
  Population Membrane Permeable-Phenotype (%): 0% and 5%
  Population Mitochondria Different-Phenotype (%): 0% and 6%
  Population Mitotic Cells (%): 16% and 12%
  Population Normal (%): 100% and 97%
  Population Pyknosed Nuclei (%): 53% and 44%
  Population Tubulin-Different-Phenotype (%): 70% and 87%
[4]
  Population Apoptotic (%): 93% and 89%
  Population Fragmented Nuclei (%): 21% and 10%
  Population Healthy Nuclei (%): 19% and 31%
  Population Hoechst High Intensity Objects (%): 0% and 8%
  Population Membrane Permeable-Phenotype (%): 0% and 25%
  Population Mitotic Cells (%): 6% and 10%
  Population Normal (%): 100% and 91%
  Population Pyknosed Nuclei (%): 59% and 58%
  Population Tubulin-Different-Phenotype (%): 40% and 55%
[5]
  Population Apoptotic (%): 96% and 95%
  Population Healthy Nuclei (%): 22% and 28%
  Population Hoechst High Intensity Objects (%): 2% and 3%
  Population Mitotic Cells (%): 3% and 4%
  Population Normal (%): 97% and 96%
  Population Pyknosed Nuclei (%): 54% and 63%
  Population Tubulin-Different-Phenotype (%): 90% and 85%
[6]
  Population Apoptotic (%): 90% and 97%
  Population Fragmented Nuclei (%): 8% and 22%
  Population Healthy Nuclei (%): 12% and 0%
  Population Hoechst High Intensity Objects (%): 9% and 2%
  Population Mitotic Cells (%): 9% and 2%
  Population Normal (%): 90% and 97%
  Population Pyknosed Nuclei (%): 79% and 77%

## Cc1cn(CCN2CCN(c3ccccc3-c3cc(C#N)cc(C(=O)NCCCN4CCCC4)c3)CC2)c2ccccc12
[1]
  Population Apoptotic (%): 100% and 75%
  Population Healthy Nuclei (%): 73% and 79%
  Population Hoechst High Intensity Objects (%): 0%
  Population Membrane Permeable-Phenotype (%): 8% and 10%
  Population Mitochondria Different-Phenotype (%): 25% and 38%
  Population Mitotic Cells (%): 0% and 25%
  Population Normal (%): 100%
  Population Pyknosed Nuclei (%): 10% and 16%
  Population Tubulin-Different-Phenotype (%): 38% and 27%
[2]
  Population Apoptotic (%): 100% and 82%
  Population Fragmented Nuclei (%): 37% and 13%
  Population Healthy Nuclei (%): 37% and 53%
  Population Hoechst High Intensity Objects (%): 0%
  Population Membrane Permeable-Phenotype (%): 33% and 41%
  Population Mitochondria Different-Phenotype (%): 62% and 56%
  Population Mitotic Cells (%): 0% and 17%
  Population Normal (%): 100%
  Population Pyknosed Nuclei (%): 25% and 33%
  Population Tubulin-Different-Phenotype (%): 91%
  Total Cell Count: 64 and 135
[3]
  Population Apoptotic (%): 73% and 87%
  Population Healthy Nuclei (%): 54% and 85%
  Population Hoechst High Intensity Objects (%): 0%
  Population Membrane Permeable-Phenotype (%): 8% and 7%
  Population Mitochondria Different-Phenotype (%): 23% and 47%
  Population Mitotic Cells (%): 26% and 12%
  Population Normal (%): 100%
  Population Pyknosed Nuclei (%): 24% and 12%
  Population Tubulin-Different-Phenotype (%): 29% and 24%
[4]
  Population Apoptotic (%): 90% and 88%
  Population Fragmented Nuclei (%): 18% and 32%
  Population Healthy Nuclei (%): 42% and 24%
  Population Hoechst High Intensity Objects (%): 0% and 1%
  Population Membrane Permeable-Phenotype (%): 65% and 35%
  Population Mitochondria Different-Phenotype (%): 47% and 78%
  Population Mitotic Cells (%): 9% and 12%
  Population Normal (%): 99% and 98%
  Population Pyknosed Nuclei (%): 39% and 43%
  Population Tubulin-Different-Phenotype (%): 94% and 92%
  Total Cell Count: 162 and 59
[5]
  Population Apoptotic (%): 88% and 81%
  Population Healthy Nuclei (%): 60% and 81%
  Population Hoechst High Intensity Objects (%): 0%
  Population Mitochondria Different-Phenotype (%): 11% and 26%
  Population Mitotic Cells (%): 11% and 18%
  Population Normal (%): 100%
  Population Pyknosed Nuclei (%): 22% and 14%
  Population Tubulin-Different-Phenotype (%): 24% and 31%
[6]
  Population Apoptotic (%): 100% and 92%
  Population Fragmented Nuclei (%): 17% and 50%
  Population Hoechst High Intensity Objects (%): 0% and 1%
  Population Membrane Permeable-Phenotype (%): 74% and 40%
  Population Mitochondria Different-Phenotype (%): 48% and 20%
  Population Mitotic Cells (%): 0% and 7%
  Population Normal (%): 100% and 98%
  Population Pyknosed Nuclei (%): 38% and 41%
  Population Tubulin-Different-Phenotype (%): 94% and 80%
  Total Cell Count: 168 and 63
